Activity calls are given as the source filed them. The calls are words filed in the database; no cut-off is given here.

System in the first data set: not listed separately
The data set is described as follows: Antioxidant activity assessed as trolox equivalents of peroxyl radical scavenging activity at 0.7 to 7 uM preincubated for 15 mins by ORAC assay relative to control. Format: functional. Conditions: 0.5 to 7 uM; in the assay text read “0.5 to 7 uM” for “0.7 to 7 uM”. The method in brief: (§1)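 Peroxyl radical scavenging by ORAC-FL in 75 mM sodium phosphate buffer (pH 7.4) at 37 °C. Fluorescein was 70 nM final. Compounds in methanol were tested at 0.3–2 µM for monohydroxy and 0.5–7 µM for dihydroxy derivatives, preincubated 15 min, then AAPH was added (18 mM final). Fluorescence (ex 485, em 528 nm) was read each minute for 120 min. Net AUC minus methanol blank was referenced to Trolox (0.5–2.5 µM).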
With `O=C(c1ccc(O)c(O)c1)c1cc2cc(Br)ccc2oc1=O`, the Ratio is 13.

System in another data set: not listed separately
Put plainly: Cytotoxicity against BAEC assessed as cell viability at 20 uM after 24 hrs by MTT assay. Details: species or system Bos taurus. The note with it: cattle, BAEC cells; read-out: Activity. The method in brief: (§2)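 BAEC seeded at 10^4–10^5 cells/mL were grown to 60–70% confluency and exposed to compound (10–50 µM) for 24 h. Medium was then replaced and MTT added for 2 h at 37 °C. Formazan was dissolved in DMSO and read at 570 nm. Viability was taken relative to solvent-only wells, n = 3, mean ± SEM.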
(In general: Formazan colour is commonly taken as a measure of viable cells.)
As to `O=C(c1ccc(O)c(O)c1)c1cc2cc(Br)ccc2oc1=O`, the viability at 24 h, 20 µM stood at 100%.
In the case of `O=C(c1ccc(O)cc1)c1cc2cc(O)ccc2oc1=O`, the viability at 24 h, 20 µM stood at 94%.
On to `Cc1cccc2cc(C(=O)c3ccc(O)cc3)c(=O)oc12`, for which the viability at 24 h, 20 µM was determined as 82%.
In the case of `O=C(c1ccc(O)cc1)c1cc2ccccc2oc1=O`, the viability at 24 h, 20 µM is 60%.
In the case of `O=C(c1ccc(O)c(O)c1)c1cc2cc(Br)cc(O)c2oc1=O`, the viability at 24 h, 20 µM came to 23%.
Still for that read-out and setting: in the case of `O=C(c1ccc(O)c(O)c1)c1cc2cccc(O)c2oc1=O` it was 68%; in that of `O=C(c1ccccc1)c1cc2cc(O)ccc2oc1=O`, 95%; in that of `O=C(c1ccccc1)c1cc2cc(Br)cc(O)c2oc1=O`, 101%.
On the same count and under the same terms, in the case of `O=C(c1ccc(O)cc1)c1cc2cc(Br)ccc2oc1=O` it was 93%.

System in the next data set: not listed separately
The data set is described as follows: Cytotoxicity against BAEC assessed as cell viability at 50 uM after 24 hrs by MTT assay. The note with it: cattle, BAEC cells; read-out: Activity. More on the design: species or system Bos taurus. The method in brief:
as §2
`O=C(c1ccc(O)c(O)c1)c1cc2cc(Br)ccc2oc1=O`: the viability at 24 h, 50 µM was found to be 92%.
Still for that read-out and setting: next, `O=C(c1ccc(O)cc1)c1cc2cc(O)ccc2oc1=O`: 93%; `Cc1cccc2cc(C(=O)c3ccc(O)cc3)c(=O)oc12`: 101%; `O=C(c1ccc(O)cc1)c1cc2ccccc2oc1=O`: 44%.
The same measure, in the same setting: in the case of `O=C(c1ccc(O)c(O)c1)c1cc2cc(Br)cc(O)c2oc1=O` it was 71%; in that of `O=C(c1ccc(O)c(O)c1)c1cc2cccc(O)c2oc1=O`, 63%.
For the compound `O=C(c1ccccc1)c1cc2cc(O)ccc2oc1=O`, the viability at 24 h, 50 µM stood at 86%.
Take `O=C(c1ccccc1)c1cc2cc(Br)cc(O)c2oc1=O`: the viability at 24 h, 50 µM amounted to 93%.
On to `O=C(c1ccc(O)cc1)c1cc2cc(Br)ccc2oc1=O`, for which the viability at 24 h, 50 µM came to 104%.

System in another data set: not listed separately
The data set is described as follows: Cytotoxicity against BAEC assessed as cell viability at 10 uM after 24 hrs by MTT assay. Details: species or system Bos taurus. The note with it: cattle, BAEC cells; read-out: Activity. The procedure, abridged:
as §2
With `O=C(c1ccc(O)c(O)c1)c1cc2cc(Br)ccc2oc1=O`, the viability at 24 h, 10 µM was determined as 102%.
On to `O=C(c1ccc(O)cc1)c1cc2cc(O)ccc2oc1=O`, for which the viability at 24 h, 10 µM stood at 68%.
For `Cc1cccc2cc(C(=O)c3ccc(O)cc3)c(=O)oc12`, the viability at 24 h, 10 µM came out at 87%.
With `O=C(c1ccc(O)cc1)c1cc2ccccc2oc1=O`, the viability at 24 h, 10 µM amounted to 76%.
Same read-out and setting: in the case of `O=C(c1ccc(O)c(O)c1)c1cc2cc(Br)cc(O)c2oc1=O` it was 64%.
Consider `O=C(c1ccc(O)c(O)c1)c1cc2cccc(O)c2oc1=O`, for which the viability at 24 h, 10 µM worked out at 49%.
For `O=C(c1ccccc1)c1cc2cc(O)ccc2oc1=O`, the viability at 24 h, 10 µM came out at 88%.
Still for that read-out and setting: next, `O=C(c1ccccc1)c1cc2cc(Br)cc(O)c2oc1=O`: 96%.
Still for that read-out and setting: in the case of `O=C(c1ccc(O)cc1)c1cc2cc(Br)ccc2oc1=O` it was 95%.

For another data set, the system named is BAEC. The data set is described as follows: (§3) Cytoprotective activity against peroxynitrite-induced toxicity in BAEC assessed as cell viability at 20 uM after 24 hrs by MTT assay. The class given is functional. The note with it: Bos taurus. The procedure, abridged:
(§4)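 Bovine aortic endothelial cells (BAEC) in DMEM with 10% FBS, endothelial growth supplement and no antibiotics were grown to 60–70% confluency. They were pretreated 24 h with compound at 10 or 20 µM, then washed twice with PBS. Insult was 1 mM H2O2 for 2 h, or 500 µM SIN-1 (peroxynitrite source) for 4 h. Viability was read by MTT reduction, formazan in DMSO, A570.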
For `O=C(c1ccc(O)c(O)c1)c1cc2cc(Br)ccc2oc1=O`, the outcome was inactive.
Same read-out and setting: in the case of `O=C(c1ccccc1)c1cc2cc(O)ccc2oc1=O` it was “inactive”.

System in a further data set: not listed separately
Described as §3. Format: functional. The note with it: Bos taurus, read-out: Activity. The method in brief: as §4
With `O=C(c1ccc(O)cc1)c1cc2cc(O)ccc2oc1=O`, the viability at 20 µM came to 90%.
On the same count and under the same terms, next, `Cc1cccc2cc(C(=O)c3ccc(O)cc3)c(=O)oc12`: 90%; `O=C(c1ccccc1)c1cc2cc(Br)cc(O)c2oc1=O`: 90%; `O=C(c1ccc(O)cc1)c1cc2cc(Br)ccc2oc1=O`: 90%.

System in another data set: not listed separately
Put plainly: Antioxidant activity assessed as peroxyl radical scavenging activity by ORAC assay relative to trolox. The class given is functional.
Conditions: not given
The method in brief:
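Fluorescein-based ORAC in 75 mM sodium phosphate buffer pH 7.4 with FL 70 nM (final). Compounds in methanol at 0.3–2 µM (monohydroxy) or 0.5–7 µM (dihydroxy) preincubated 15 min at 37 °C, then AAPH 18 mM (final) added. Fluorescence (ex 485, em 528 nm) read every 1 min for 120 min. Net AUC minus methanol blank, expressed against Trolox calibration (0.5–2.5 µM).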
Turning to `Oc1cc(O)c2c(c1)OC(c1ccc(O)c(O)c1)C(O)C2` (stereo not drawn), the Ratio is 6.8.
As to `O=c1c(O)c(-c2ccc(O)c(O)c2)oc2cc(O)cc(O)c12`, the Ratio was 7.3.

System in another data set: not listed separately
Put plainly: Antioxidant activity assessed as trolox equivalents of peroxyl radical scavenging activity at 0.3 to 2 uM preincubated for 15 mins by ORAC assay relative to control. Format: functional.
Conditions: not given
The method in brief:
as §1
Consider `O=C(c1ccc(O)cc1)c1cc2cc(O)ccc2oc1=O`, for which the Ratio stood at 14.1.
On the same count and under the same terms, in the case of `Cc1cccc2cc(C(=O)c3ccc(O)cc3)c(=O)oc12` it was 10.9; in that of `O=C(c1ccc(O)cc1)c1cc2ccccc2oc1=O`, 9.2.
On the same count and under the same terms, in the case of `O=C(c1ccc(O)c(O)c1)c1cc2cc(Br)cc(O)c2oc1=O` it was 8.8; in that of `O=C(c1ccc(O)c(O)c1)c1cc2cccc(O)c2oc1=O`, 8.1; in that of `O=C(c1ccccc1)c1cc2cc(O)ccc2oc1=O`, 11.5.
`O=C(c1ccccc1)c1cc2cc(Br)cc(O)c2oc1=O`: the Ratio was found to be 8.3.
Still for that read-out and setting: in the case of `O=C(c1ccc(O)cc1)c1cc2cc(Br)ccc2oc1=O` it was 9.5; in that of `Cc1c(C)c2c(c(C)c1O)CCC(C)(C(=O)O)O2` (stereo not drawn), 1.

System in a further data set: not listed separately
Put plainly: Antioxidant activity assessed as hydroxyl radical scavenging activity at 4 mM after 5 mins by ESR spectroscopy analysis.
Conditions: not given
For the compound `O=C(c1ccc(O)c(O)c1)c1cc2cc(Br)ccc2oc1=O`, the Activity turned out to be 100%.
Still for that read-out and setting: next, `O=C(c1ccc(O)cc1)c1cc2cc(O)ccc2oc1=O`: 58%; `Cc1cccc2cc(C(=O)c3ccc(O)cc3)c(=O)oc12`: 45%; `O=C(c1ccc(O)cc1)c1cc2ccccc2oc1=O`: 26%.
On to `O=C(c1ccc(O)c(O)c1)c1cc2cc(Br)cc(O)c2oc1=O`, for which the Activity was determined as 100%.
Still for that read-out and setting: in the case of `O=C(c1ccc(O)c(O)c1)c1cc2cccc(O)c2oc1=O` it was 75%; in that of `O=C(c1ccccc1)c1cc2cc(O)ccc2oc1=O`, 39%.
Same read-out and setting: in the case of `O=C(c1ccccc1)c1cc2cc(Br)cc(O)c2oc1=O` it was 65%; in that of `O=C(c1ccc(O)cc1)c1cc2cc(Br)ccc2oc1=O`, 28%.
Same read-out and setting: in the case of `Cc1c(C)c2c(c(C)c1O)CCC(C)(C(=O)O)O2` (stereo not drawn) it was 31%.

A further data set deals with BAEC. The data set is described as follows: (§5) Cytoprotective activity against H2O2-induced toxicity in BAEC assessed as cell viability at 10 uM after 24 hrs by MTT assay. The class given is functional. Conditions: Bos taurus. The method in brief:
as §4
Consider `O=C(c1ccc(O)c(O)c1)c1cc2cc(Br)ccc2oc1=O`, for which the result was inactive.

System in a further data set: not listed separately
The data set is described as §5. Format: functional. Conditions: Bos taurus, read-out: Activity. The procedure, abridged: as §4
With `Cc1cccc2cc(C(=O)c3ccc(O)cc3)c(=O)oc12`, the viability at 10 µM was determined as 40%.
The same measure, in the same setting: in the case of `O=C(c1ccccc1)c1cc2cc(O)ccc2oc1=O` it was 40%.

Values taken from ChEMBL document CHEMBL2406930, “Synthesis and electrochemical and biological studies of novel coumarin-chalcone hybrid compounds” (J Med Chem, 2013).
